Data on 23 molecules can be found in ChEMBL document CHEMBL1136887, “Synthesis and evaluation of pharmacological profile of 1-aryl-6,7-dimethoxy-3,4-dihydroisoquinoline-2(1H)-sulfonamides” (Bioorg Med Chem, 2009).

In experiment [1] the test system is Mus musculus. Nature of the experiment: Anticonvulsant activity in ip dosed DBA/2 mouse assessed as inhibition of auditory stimulation-induced tonic seizures administered 30 mins before auditory stimulation. The class given is functional. As to conditions: DBA/2, ip. The essentials:
(§1)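 DBA/2 mice (8-12 g, 22-25 days old, either sex), groups of 10, given vehicle or drug ip and exposed to auditory stimulation 30 min later. Latency to and incidence of each seizure phase scored. ED50 per seizure phase derived from dose–response curves by Litchfield–Wilcoxon, with 95% confidence limits; at least 32 animals per ED50. Fisher's exact test used for incidence.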

The subject of experiment [2] is Mus musculus. Nature of the experiment: Anticonvulsant activity in ip dosed DBA/2 mouse assessed as inhibition of auditory stimulation-induced clonic seizures administered 30 mins before auditory stimulation. The experiment is classed as functional. As to conditions: DBA/2, ip. The essentials:
as §1

In the next experiment the target is Carbonic anhydrase 9 (Homo sapiens, UniProt Q16790). Nature of the experiment: Inhibition of human recombinant carbonic anhydrase 9 catalytic domain by stopped flow CO2 hydration method.

A word on the ED50: it is the midpoint of the dose-response relation. As for `COc1cc2c(cc1OC)C(c1ccccc1)NCC2` (stereo not drawn), the figures for the median effective dose (ED50) with Mus musculus [1] and in the experiment with Mus musculus [2] were 19.3 µmol/kg and 44.8 µmol/kg, respectively.

For the molecule `COc1cc2c(cc1OC)C(c1ccccc1)N(S(N)(=O)=O)CC2` (stereo not drawn), the 50% effective dose (ED50) is 7.82 µmol/kg in the experiment on Mus musculus [1] and > 100 µmol/kg in the experiment on Mus musculus [2].

On to `COc1cc2c(cc1OC)C(c1ccc(Br)cc1)N(C(=O)CN1CCCCC1)CC2` (stereo not drawn), for which the 50% effective dose (ED50) in the experiment with Mus musculus [1] was 8.17 µmol/kg; with Mus musculus [2], 12.7 µmol/kg.

The Ki is the equilibrium dissociation constant of an inhibitor or competing ligand from its target. For the molecule `COc1cc2c(cc1OC)C(c1ccc(Cl)cc1)N(S(N)(=O)=O)CC2` (stereo not drawn), the Ki at Carbonic anhydrase 9 came out at 7.54 µM. Moreover, the ED50 turned out to be 7.25 µmol/kg with Mus musculus [1] and 23.5 µmol/kg in the experiment with Mus musculus [2].

For the molecule `COc1cc2c(cc1OC)C(c1ccc(C#N)cc1)NCC2` (stereo not drawn), the median effective dose (ED50) with Mus musculus [1] is 48.6 µmol/kg; with Mus musculus [2] it was > 100 µmol/kg.

On to `COc1cc2c(cc1OC)C(c1ccc(Br)cc1)NCC2` (stereo not drawn), for which the figures for the 50% effective dose (ED50) with Mus musculus [1] and in the experiment on Mus musculus [2] were 12.5 µmol/kg and 30.6 µmol/kg, respectively.

With `COc1cc2c(cc1OC)C(c1cccc(N)c1)NCC2` (stereo not drawn), the values for the median effective dose (ED50) with Mus musculus [1] and in the experiment with Mus musculus [2] were 18.2 µmol/kg and 40.4 µmol/kg, respectively.

In the case of `COc1cc2c(cc1OC)C(c1ccc(Cl)cc1)NCC2` (stereo not drawn), the results for the median effective dose (ED50) with Mus musculus [1] and in the experiment with Mus musculus [2] were 19.3 µmol/kg and 20.1 µmol/kg, respectively.

Regarding `COc1cc2c(cc1OC)C(c1ccc(Cl)cc1)N(C(C)=O)CC2` (stereo not drawn), the ED50 was found to be 2.39 µmol/kg with Mus musculus [1] and 4.18 µmol/kg in the experiment on Mus musculus [2].

With `COc1cc2c(cc1OC)C(c1cccc([N+](=O)[O-])c1)N(S(N)(=O)=O)CC2` (stereo not drawn), the inhibition constant (Ki) at Carbonic anhydrase 9 turned out to be 6.45 µM. The ED50 in the experiment with Mus musculus [1] and with Mus musculus [2] was > 100 µmol/kg each time.

In the case of `COc1cc2c(cc1OC)C(c1ccc(C#N)cc1)N(S(N)(=O)=O)CC2` (stereo not drawn), the inhibitory constant (Ki) at Carbonic anhydrase 9 came to 4.98 µM. Besides, the median effective dose (ED50) in the experiment on Mus musculus [1] and in the experiment on Mus musculus [2] was > 100 µmol/kg each time.

With `COc1cc2c(cc1OC)C(c1ccc(F)cc1)N(S(N)(=O)=O)CC2` (stereo not drawn), the 50% effective dose (ED50) in the experiment with Mus musculus [1] is 41.8 µmol/kg; in the experiment with Mus musculus [2], > 100 µmol/kg.

Take `COc1cc2c(cc1OC)C(c1cccc(N)c1)N(S(N)(=O)=O)CC2` (stereo not drawn): the Ki on Carbonic anhydrase 9 worked out at 8.13 µM. Besides, the median effective dose (ED50) with Mus musculus [1] was 65.8 µmol/kg; in the experiment on Mus musculus [2] it was > 100 µmol/kg.

In the case of `COc1cc2c(cc1OC)C(c1ccc([N+](=O)[O-])cc1)N(S(N)(=O)=O)CC2` (stereo not drawn), the inhibition constant (Ki) at Carbonic anhydrase 9 is 0.48 µM. Besides, the ED50 in the experiment with Mus musculus [1] and with Mus musculus [2] was > 100 µmol/kg throughout.

As to `COc1cc2c(cc1OC)C(c1ccc(F)cc1)NCC2` (stereo not drawn), the median effective dose (ED50) worked out at 26.4 µmol/kg in the experiment on Mus musculus [1] and 57.8 µmol/kg in the experiment on Mus musculus [2].

For `COc1cc2c(cc1OC)C(c1ccc(C)cc1)N(S(N)(=O)=O)CC2` (stereo not drawn), the inhibitory constant (Ki) on Carbonic anhydrase 9 worked out at 6.75 µM. Besides, the ED50 with Mus musculus [1] was found to be 51.7 µmol/kg; with Mus musculus [2] it was 97.1 µmol/kg.

For `COc1cc2c(cc1OC)C(c1ccc(Br)cc1)N(S(N)(=O)=O)CC2` (stereo not drawn), the Ki at Carbonic anhydrase 9 was determined as 8.2 µM. Besides, the 50% effective dose (ED50) in the experiment on Mus musculus [1] was 67.3 µmol/kg; in the experiment on Mus musculus [2], > 100 µmol/kg.

`COc1cc2c(cc1OC)C(c1cccc([N+](=O)[O-])c1)NCC2` (stereo not drawn): the median effective dose (ED50) in the experiment on Mus musculus [1] amounted to 7.2 µmol/kg; in the experiment with Mus musculus [2], 19.3 µmol/kg.

`COc1cc2c(cc1OC)C(c1ccc(N)cc1)NCC2` (stereo not drawn): the ED50 in the experiment on Mus musculus [1] came out at 28.6 µmol/kg; in the experiment with Mus musculus [2], 46.6 µmol/kg.

In the case of `CC1(C)O[C@@H]2[C@@H](CO[C@@]3(COS(N)(=O)=O)OC(C)(C)O[C@@H]23)O1` [TOPIRAMATE], the values for the median effective dose (ED50) in the experiment on Mus musculus [1] and in the experiment with Mus musculus [2] were 18 µmol/kg and 35.7 µmol/kg, respectively.

Turning to `COc1cc2c(cc1OC)C(c1ccc(N)cc1)N(S(N)(=O)=O)CC2` (stereo not drawn), the ED50 is 3.6 µmol/kg in the experiment on Mus musculus [1] and 17.7 µmol/kg with Mus musculus [2].

In the case of `COc1cc2c(cc1OC)C(c1ccc(C)cc1)NCC2` (stereo not drawn), the ED50 stood at 36.5 µmol/kg in the experiment on Mus musculus [1] and 48.6 µmol/kg in the experiment on Mus musculus [2].

For `COc1cc2c(cc1OC)C(c1ccc([N+](=O)[O-])cc1)NCC2` (stereo not drawn), the median effective dose (ED50) is 56.1 µmol/kg in the experiment with Mus musculus [1] and 101 µmol/kg in the experiment with Mus musculus [2].
